# The list is not random: actives were taken first. Their share in the collection is about 1.5%.
# aDG glyco act: increases alpha dystroglycan glycosylation | Pro5-aDG cells, alpha-DG glycosylation AlphaScreen (IIH6); 0% Pro5, 100% B10-LARGE cell signal | 360,000 compounds, 0.22% hits | activation, % at 10 µM;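 active = activation of at least 8% versus controls, or a plate z-score of at least 8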;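 also: Pro5 are CHO cells carrying HIG-tagged alpha-DG that lacks glycosylation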
# Rev-erbA mod: modulates human Rev-erb alpha binding to DNA; 370,000 compounds, 0.79% hits; activity, % at 10 µM; AID 1259318; Rev-erbα–FITC-DNA binding, fluorescence polarization, 90 min; P20393;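 active = activity above about 14%, limit read from the data; passing the limit was not always enough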
# HNF4A DNA FP: change in binding of human HNF4 alpha to DNA; P41235; HNF4a-FITC DNA binding, fluorescence polarization, 1 h; activity change, % at 10 µM; 360,000 compounds, 0.3% hits; AID 1224865; in the data active = activity change above about 30%, passing the limit was not always enough
# CSN inh: blocks human CSN-mediated cullin deneddylation; Q92905; Purified CSN, SCF-Nedd8-OG deneddylation, fluorescence polarization; inhibition, % at 12.5 µM; 360,000 compounds, 0.38% hits; AID 651999;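 active = pattern-corrected inhibition above about 35%, with an unprinted fluorescence ratio check between 0.5 and 1.5, limit read from the data, passing the limit was not always enough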
# Target sequence (Q92905 whole entry, looked up, one chain of several): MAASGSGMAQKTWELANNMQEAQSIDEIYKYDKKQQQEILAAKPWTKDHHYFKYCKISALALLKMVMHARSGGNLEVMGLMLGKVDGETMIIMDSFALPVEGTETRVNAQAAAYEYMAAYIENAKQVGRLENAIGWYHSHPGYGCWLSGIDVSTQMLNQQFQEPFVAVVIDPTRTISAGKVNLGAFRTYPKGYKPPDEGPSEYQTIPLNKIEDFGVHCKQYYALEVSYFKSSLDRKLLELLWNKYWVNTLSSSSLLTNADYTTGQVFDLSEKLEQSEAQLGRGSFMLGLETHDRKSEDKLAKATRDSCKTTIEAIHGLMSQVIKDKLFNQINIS
#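 Assay system: Purified human Csn5 enzyme expressed in HEK293T cells | Amount: Enzyme 0.24 nM | Measured by: Fluorescence polarization readout | Medium: Tris/NaCl/DTT buffer, pH 7.5 | Compound dosing: One concentration, 12.5 µM, 0.25% DMSO | Times: 90 min incubation of compound, enzyme and substrate at room temperature | Control set: no-enzyme wells high, enzyme-with-substrate wells low | Read-out: % inhibition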
# A number is an active result; i = inactive; nt = no result shown.
SMILES,aDG glyco act,Rev-erbA mod,HNF4A DNA FP,CSN inh
CCOC(=O)C1=CCN(S(=O)(=O)c2ccccc2)C1c1ccc(C)cc1 (stereo not drawn),i,i,i,i
Clc1ccc2nc(-c3ccco3)c(Cc3ccccc3)n2c1,i,i,i,35.9
CC(=O)CC[C@H]1CC[C@]2(CCCN(S(=O)(=O)C3CCCCC3)C2)O1,nt,i,nt,nt
Cn1c2c(c(=O)n(C)c1=O)C(C(F)(F)F)(C(F)(F)F)N=C(CCC1CCCCC1)N2,i,i,i,53.7
COc1ccc(Br)cc1CN1CCN(Cc2c[nH]c3ccccc23)CC1,i,i,59,i
CCOC(=O)N/N=C\c1ccc([N+](=O)[O-])o1,i,i,i,i
CN=C(NC)NCc1ccccc1,nt,i,nt,nt
Cc1cccc(NC(=O)CSc2nnc(SCc3ccc(Cl)cc3)s2)c1,nt,i,nt,nt
O=S1(=O)CC2c3ccccc3CN2CN1Cc1ccc(F)cc1 (stereo not drawn),nt,i,nt,nt
COc1ccccc1Cc1c(-c2ccco2)nc2ccc(Cl)cn12,i,i,i,36.1
Cc1c(NC(=O)C2CCCN(S(=O)(=O)c3cccc4ccccc34)C2)c(=O)n(-c2ccccc2)n1C (stereo not drawn),nt,i,nt,nt
COCCNC(=O)c1sc2ncn(CC(=O)N3CCCCC3)c(=O)c2c1C,i,i,64.5,i
O=C(NNc1cc(N2CCCC2)nc(N2CCCC2)n1)c1ccc([N+](=O)[O-])cc1,i,i,i,41
N#Cc1cc(F)cc(OC[C@@H](O)CN2CCC(C(O)(c3ccccc3)c3ccccc3)CC2)c1,nt,i,nt,nt
CCOc1ccc(S(=O)(=O)N(C(=O)c2ccco2)c2cc3sc(=O)oc3c3ccccc23)cc1,11.1,i,i,i
CS(=O)(=O)Nc1ccc(C2=NN(S(C)(=O)=O)C(c3ccc4c(c3)OCO4)C2)cc1 (stereo not drawn),i,i,79.2,i
CC/C(C)=N\N=C\c1c(O)n(CC)c2cc(C3=NNC(=O)CC3)ccc12,i,nt,i,i
CC(C)N1Cc2nnn(Cc3ccccc3)c2-c2cc(N3CCCC3)ccc2S1(=O)=O,nt,i,nt,nt
Cc1cc(N/N=C/c2ccc([N+](=O)[O-])o2)nc2ccccc12,8.2,i,i,i
CN[C@H]1C[C@H]2c3[nH]c4c(-c5ccc6c(c5)OCO6)cccc4c3CCN2C[C@H]1[C@H](C)O,nt,i,nt,nt
C[C@]12C=CC(=O)C=C1CCC1C2[C@@H](O)C[C@@]2(C)C1CC[C@]2(O)C(=O)COC(=O)CCC(=O)O (stereo partly drawn),nt,i,nt,nt
CC(=O)OCCc1c2ccccc2c(CCCN(C)C)c2ccccc12,i,i,132,71
CC(=O)Nc1ccc(S(=O)(=O)NCc2nc(-c3ccc(C)cc3)no2)cc1,i,i,i,i
COC(=O)C1CN(C2CCCC2)CCS(=O)(=O)N1Cc1cn(Cc2ccc(F)cc2)nn1 (stereo not drawn),nt,i,nt,nt
CCCCCCCCC(=O)c1c(OC)oc(C=O)cc1=O,i,i,i,68
SMILES,aDG glyco act,Rev-erbA mod,HNF4A DNA FP,CSN inh
O=C(Nc1ccc(F)cc1)N(Cc1ccco1)Cc1cc2cc3c(cc2[nH]c1=O)OCO3,i,i,41.9,i
O=C(c1sccc1Cl)N1CCC(n2nnc3ncccc32)CC1,nt,i,nt,nt
C=CCN1[C@@H](C)COc2cc(N3CCCC3)ccc2S1(=O)=O,nt,i,nt,nt
CC(COc1cccc(C#N)c1)CN1CCC(C(O)(c2ccccc2)c2ccccc2)CC1 (stereo not drawn),nt,i,nt,nt
Cc1ccc(NP(=O)(c2ccc(N(C)C)cc2NC(=O)c2cccs2)N2CCOCC2)cc1Cl (stereo not drawn),i,i,i,i
O=C(CSc1nc2c([nH]c3ccccc32)c(=O)n1-c1cccc(Cl)c1)N1CCOCC1,i,i,i,80
COc1ccc(C(=O)N2C(=S)NC(=O)/C2=C\c2ccc(C)cc2)cc1,i,i,i,43.3
CCOc1ccc(N2C(=O)CS/C2=C(\C(Cl)=C(Cl)Cl)[N+](=O)[O-])cc1,i,nt,35,i
O=C(O)c1cc(-c2ccc3c(c2)OCO3)nc2ccc(Cl)cc12,i,i,i,i
O=C(CSc1nnc(-c2ccco2)o1)c1ccc[nH]1,i,i,i,38
O=C(N/N=C/C=C/c1ccccc1)c1cc2c(ccc3ccccc32)o1,i,i,i,41.8
O=C(COC(=O)CCNS(=O)(=O)c1ccc(Cl)cc1)Nc1ccccc1OC(F)F,i,i,40.0,i
COC(=O)c1cn(-c2nc3ccccc3s2)nn1,i,i,i,i
COc1cccc(NC(=O)Nc2nc3ncccn3c2-c2ccc(C)cc2)c1,nt,i,nt,nt
O=C(O)c1ccc(COc2ccccc2/C=C2/NC(=O)N(c3cccc(Cl)c3)C2=O)cc1,i,i,i,45.0
CC(/C=C/c1ccc(N(C)C)cc1)=N\N=C(/N)SC1CC(=O)N(c2ccc(C(=O)O)cc2)C1=O (stereo not drawn),i,i,40,i
COc1ccc(N/C=C2\CCc3ccccc3C2=O)cc1,i,i,i,i
O=C(CN1C(=O)S/C(=C\c2cc(Cl)c(O)c(Cl)c2)C1=O)Nc1ccccc1,i,i,38,i
Cc1ccc2nc(C)cc(NCCO)c2c1,i,i,i,77.2
COC(=O)C1CCN(C(=O)CCn2nnc(-c3cccs3)n2)CC1,nt,i,nt,nt
O=C(CN1C(=O)S/C(=C\c2ccccn2)C1=O)Nc1ccccc1,i,i,i,i
Cc1cc(C)cc(NC(=O)c2cc(S(=O)(=O)N3CCCC3)cn2C)c1,i,i,53,i
CN1CCc2c(sc3c2C(=O)NC(c2cccc(OC(=O)c4cccs4)c2)N3)C1 (stereo not drawn),i,i,33.8,36.1
CC(C)NC1=C(Cl)C(=O)c2ccccc2C1=O,6.3,i,i,i
COc1ccc(-n2c(N)c(C(=O)NCc3ccco3)c3nc4ccccc4nc32)cc1,i,i,i,i
SMILES,aDG glyco act,Rev-erbA mod,HNF4A DNA FP,CSN inh
C[C@H]1CN([C@@H](C)CO)C(=O)CCCn2cc(nn2)CO[C@@H]1CN(C)C(=O)Oc1ccccc1,i,i,i,100.3
COc1ccc(S(=O)(=O)NNC(=O)c2sccc2-n2cccc2)cc1,i,i,31,i
O=C1NC(=Nc2ccccc2)S/C1=C/c1cccs1,i,i,63.8,i
CCN(CC)C(=O)CC[C@H]1CC[C@]2(CCCN(C(=O)C(C)(C)C)C2)O1,nt,i,nt,nt
O=[N+]([O-])c1ccc(N/N=C/c2sc(N3CCOCC3)nc2-c2ccccc2)c(S(=O)(=O)Nc2ccc(Cl)cc2)c1,i,i,59,i
O=[N+]([O-])c1ccc(C=CC=Cc2ccccc2)cc1,i,i,i,36
N#CCC[C@@H]1CC[C@]2(CCCN(S(=O)(=O)c3ccccc3)C2)O1,nt,i,nt,nt
O=C(O)CCCN1C(=O)/C(=C\c2ccccc2OCc2ccccc2)SC1=S,i,i,51,i

# High-throughput results (PubChem)
